Source: ChEMBL document CHEMBL1138570, “2-Acylhydrazino-5-arylpyrrole derivatives: synthesis and antifungal activity evaluation” (Eur J Med Chem, 2009)
In brackets after ≈: the same amount, converted by molar mass.

Assays:
Candida albicans [1] = test: Antimicrobial activity against Candida albicans ATCC 10231 by broth microdilution method; type: functional
Outline: (§1)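 MIC by NCCLS broth microdilution. Medium was RPMI 1640 with L-glutamine, buffered with 0.165 M MOPS at pH 7.0. Twofold drug dilutions ran 0.008–200 mg/L. Inoculum was set spectrophotometrically to 10⁶ CFU/mL, then diluted in medium to 2 ×10⁴ cells/mL. Plates were incubated overnight at 35 °C in humid air, agitated, and read visually and at 450 nm.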

Nakaseomyces glabratus [2] = test: Antimicrobial activity against Candida glabrata by broth microdilution method; type: functional; outline: as §1
Candida parapsilosis [3] = test: Antimicrobial activity against Candida parapsilosis by broth microdilution method; type: functional; conditions: Lodderomyces parapsilosis; outline: as §1
Pichia kudriavzevii [4] = test: Antimicrobial activity against Candida krusei by broth microdilution method; type: functional; outline: as §1
Candida albicans [5] = test: Antimicrobial activity against Candida albicans ATCC 10231 after 72 hrs by broth microdilution method; type: functional; conditions: ATCC 10231, 72 h
Outline: (§2)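 MFC: after MIC reading, a sample from each well was plated on Sabouraud dextrose agar and incubated 72 h at 35 °C. MFC was taken as the minimum concentration killing >99% of the original inoculum. The MIC step was NCCLS broth microdilution in MOPS-buffered RPMI 1640 (pH 7.0), with 2 ×10⁴ cells/mL, overnight at 35 °C.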

Nakaseomyces glabratus [6] = test: Antimicrobial activity against Candida glabrata after 72 hrs by broth microdilution method; type: functional; outline: as §2
Candida parapsilosis [7] = test: Antimicrobial activity against Candida parapsilosis after 72 hrs by broth microdilution method; type: functional; conditions: Lodderomyces parapsilosis; outline: as §2
Pichia kudriavzevii [8] = test: Antimicrobial activity against Candida krusei after 72 hrs by broth microdilution method; type: functional; outline: as §2
[9] = Toxicity against human MCF7 cells assessed as growth inhibition at 10 uM; type: cell-based; conditions: read-out: GI
[10] = Toxicity against human H460 cells assessed as growth inhibition at 10 uM; type: cell-based; conditions: NCI-H460 cells, read-out: GI
[11] = Toxicity against human SF268 cells assessed as growth inhibition at 10 uM; type: cell-based; conditions: SF-268 cells, read-out: GI

| MIC (Candida albicans [1]) [µg/mL] | MIC (Nakaseomyces glabratus [2]) [µg/mL] | MIC (Candida parapsilosis [3]) [µg/mL] | MIC (Pichia kudriavzevii [4]) [µg/mL] | Compound | MFC (Candida albicans [5]) [µg/mL] | MFC (Nakaseomyces glabratus [6]) [µg/mL] | MFC (Candida parapsilosis [7]) [µg/mL] | MFC (Pichia kudriavzevii [8]) [µg/mL] | inhibition at 10 µM [9] [%] | inhibition at 10 µM [10] [%] | inhibition at 10 µM [11] [%] |
| --- | --- | --- | --- | --- | --- | --- | --- | --- | --- | --- | --- |
| 3.12 (≈ 10.4 µM) | 12.5 (≈ 41.6 µM) | 25 (≈ 83.2 µM) | 25 (≈ 83.2 µM) | CCOC(=O)NNc1[nH]c(-c2ccc(OC)cc2)cc1C#N | 3.12 (≈ 10.4 µM) | 50 (≈ 166 µM) | 100 (≈ 333 µM) | 50 (≈ 166 µM) | 0.9 | 31 | 0 |
| 1.56 (≈ 5.77 µM) | 3.12 (≈ 11.5 µM) | 3.12 (≈ 11.5 µM) | 1.56 (≈ 5.77 µM) | COc1ccc(-c2cc(C#N)c(NNC(C)=O)[nH]2)cc1 | 6.25 (≈ 23.1 µM) | 12.5 (≈ 46.2 µM) | 6.25 (≈ 23.1 µM) | 3.12 (≈ 11.5 µM) | 0 | 0 | 0 |
| 3.12 (≈ 10.3 µM) | 3.12 (≈ 10.3 µM) | 3.12 (≈ 10.3 µM) | 3.12 (≈ 10.3 µM) | COC(=O)c1cc(-c2ccc(OC)cc2)[nH]c1NNC(C)=O | 3.12 (≈ 10.3 µM) | 12.5 (≈ 41.2 µM) | 6.25 (≈ 20.6 µM) | 6.25 (≈ 20.6 µM) | 0 | 0 | 0 |
| 0.39 (≈ 1.37 µM) | 0.78 (≈ 2.74 µM) | 0.78 (≈ 2.74 µM) | 0.78 (≈ 2.74 µM) | CCC(=O)NNc1[nH]c(-c2ccc(OC)cc2)cc1C#N | 6.25 (≈ 22 µM) | 12.5 (≈ 44 µM) | 12.5 (≈ 44 µM) | 12.5 (≈ 44 µM) | 4.6 | 0 | 2.1 |
| 6.25 (≈ 18.1 µM) | > 100 | 6.25 (≈ 18.1 µM) | 12.5 (≈ 36.2 µM) | CCOC(=O)c1cc(-c2ccc(OC)cc2)[nH]c1NNC(=O)C(C)C | 12.5 (≈ 36.2 µM) | > 100 | > 100 | > 100 |  |  |  |
| 6.25 (≈ 18.9 µM) | 3.12 (≈ 9.42 µM) | 100 (≈ 302 µM) | 100 (≈ 302 µM) | CCOC(=O)NNc1[nH]c(-c2ccc(C)cc2)cc1C(=O)OCC | 6.25 (≈ 18.9 µM) | 25 (≈ 75.4 µM) | > 100 | > 100 |  |  |  |
| 3.12 (≈ 9.83 µM) | 6.25 (≈ 19.7 µM) | 50 (≈ 158 µM) | 12.5 (≈ 39.4 µM) | CCOC(=O)c1cc(-c2ccc(OC)cc2)[nH]c1NNC(C)=O | 3.12 (≈ 9.83 µM) | 12.5 (≈ 39.4 µM) | 50 (≈ 158 µM) | 25 (≈ 78.8 µM) |  |  |  |

| Compound | MIC (Candida albicans [1]) [µg/mL] | MIC (Nakaseomyces glabratus [2]) [µg/mL] | MIC (Candida parapsilosis [3]) [µg/mL] | MIC (Pichia kudriavzevii [4]) [µg/mL] | MFC (Candida albicans [5]) [µg/mL] | MFC (Nakaseomyces glabratus [6]) [µg/mL] | MFC (Candida parapsilosis [7]) [µg/mL] | MFC (Pichia kudriavzevii [8]) [µg/mL] | inhibition at 10 µM [9] [%] | inhibition at 10 µM [10] [%] | inhibition at 10 µM [11] [%] |
| --- | --- | --- | --- | --- | --- | --- | --- | --- | --- | --- | --- |
| C[C@@H]1[C@H](O)[C@@H](C)/C=C/C=C/C=C/C=C/C=C/C=C/C=C/[C@H](O[C@@H]2O[C@H](C)[C@@H](O)[C@H](N)[C@@H]2O)C[C@@H]2O[C@](O)(C[C@@H](O)C[C@@H](O)[C@H](O)CC[C@@H](O)C[C@@H](O)CC(=O)O[C@H]1C)C[C@H](O)[C@H]2C(=O)O [AMPHOTERICIN B] | 0.39 (≈ 0.422 µM) | 0.78 (≈ 0.844 µM) | 0.78 (≈ 0.844 µM) | 0.78 (≈ 0.844 µM) | 0.78 (≈ 0.844 µM) | 1.56 (≈ 1.69 µM) | 1.56 (≈ 1.69 µM) | 1.56 (≈ 1.69 µM) |  |  |  |
